The results in this text go back to ChEMBL document CHEMBL1212802, “Newly identified antibacterial compounds are topoisomerase poisons in African trypanosomes” (Antimicrob Agents Chemother, 2010).

Assay [1] relates to Trypanosoma brucei brucei. The assay is described as follows: Inhibition of mitochondrion topoisomerase 1A in Trypanosoma brucei brucei MiTat 1.2 strain 427 bloodstream assessed as protection of linerarizd minicircle from lambda exonuclase at 25.5 uM. The method, boiled down:
(§1)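 Cells were treated 1 h at 37°C, lysed with SDS, and digested with proteinase K and RNase. DNA was phenol-extracted, precipitated and cleaned up. It was then digested with λ exonuclease (glycine-KOH pH 9.4, MgCl2, BSA) or exonuclease III (Bis-Tris-propane pH 7.0, MgCl2, DTT) for 30 min at 37°C. HindIII-linearized pBluescript served as internal control. Minicircles were detected by Southern blot.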

Assay [2] has as its system Trypanosoma brucei brucei. Kind of assay: Inhibition of topoisomerase in Trypanosoma brucei brucei MiTat 1.2 strain 427 bloodstream assessed as enzyme -DNA cleavable complex at 50 uM relative to DMSO. The method, boiled down: (§2)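 KSDS assay: cells at 10^7/ml in thymidine-free medium were labelled 1 h at 37°C with [3H]thymidine, washed, and treated 30 min at 37°C with DMSO, 500 μM etoposide or compound, in triplicate. Lysates in SDS/EDTA with calf thymus DNA were heated 10 min at 65°C, then KCl-precipitated and washed, and the precipitate was scintillation-counted. Percent trapped DNA = KSDS cpm ÷ TCA-precipitable cpm of untreated cells.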

Assay [3] relates to Trypanosoma brucei brucei. The assay is described as follows: Antitrypanosomal activity against Trypanosoma brucei brucei MiTat 1.2 strain 427 bloodstream assessed as decrease in topoisomerase 2mt level at 0-100 uM. In kind it is functional, organism-based. The method, boiled down:
(§3)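 Western band depletion: 1.2 × 10^7 cells in medium were exposed to compound for 30 min at 37°C. A portion taken just before lysis was lysed in SDS/DTT sample buffer and run on SDS-PAGE. Blots were probed for c-Myc-tagged topoisomerase IAmt (anti-c-Myc) and for topoisomerase IImt (specific antiserum), with enolase as loading control. Free enzyme was quantitated densitometrically.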

The test system of assay [4] is Nucleic Acid. The assay is described as follows: Binding affinity to plasmid DNA assessed as DNA unwinding in presence of vaccinia virus topoisomerase 1B by electrophoresis. It counts as nucleic-acid assay. The method, boiled down:
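Supercoiled pBluescript, or pBluescript pre-relaxed with E. coli topoisomerase IA (250 ng), was exposed to a range of compound concentrations in 50 mM Tris HCl pH 7.5, 50 mM NaCl, 5 mM MgCl2. Then 1 pM vaccinia topoisomerase IB was added (1 h, 37°C). Reactions were SDS-quenched, run on 1% agarose in Tris-borate-EDTA, and stained with ethidium bromide.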

Assay [5] deals with Trypanosoma brucei brucei. Kind of assay: Inhibition of topoisomerase in Trypanosoma brucei brucei MiTat 1.2 strain 427 bloodstream assessed as enzyme-DNA cleavable complex at 50 uM (RvB = 2.2 +/- 0.05%). The method, boiled down:
as §2

The subject of assay [6] is Trypanosoma brucei brucei. Kind of assay: Antitrypanosomal activity against Trypanosoma brucei brucei MiTat 1.2 strain 427 bloodstream assessed as decrease in topoisomerase 1Amt level at 0-100 uM. It counts as functional, organism-based. In outline:
as §3

The test system of assay [7] is Trypanosoma brucei brucei. The assay is described as follows: Inhibition of mitochondrion topoisomerase 1A in Trypanosoma brucei brucei MiTat 1.2 strain 427 bloodstream assessed as increase in protein-sensitive linear DNA forms at 0-40 uM. The method, boiled down: (§4)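 Free minicircle profiles: 1.2 × 10^7 cells were exposed to compound for 30 min at 37°C. Cells were lysed in SDS/EDTA buffer with or without proteinase K (2 h, 55°C), then treated with RNase A. DNA was run on 1.5% agarose with ethidium bromide and Southern-blotted with a 32P probe to the conserved 124-bp minicircle sequence. Read by phosphorimaging.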

Assay [8] relates to Trypanosoma brucei brucei. The assay is described as follows: Inhibition of mitochondrion topoisomerase 1A in Trypanosoma brucei brucei MiTat 1.2 strain 427 bloodstream assessed as protection of linerarizd minicircle from lambda exonuclase at 63 uM. In outline:
as §1

For assay [9], the system named is Trypanosoma brucei brucei. Kind of assay: Antitrypanosomal activity against Trypanosoma brucei brucei MiTat 1.2 strain 427 bloodstream by acid phosphatase method. In kind it is functional, organism-based. In outline:
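Bloodstream cells at 2 × 10^5/ml were given 2× serial dilutions of compound (final DMSO ≤1%), quadruplicate wells, for 20–24 h at 37°C. Motility was checked microscopically. p-Nitrophenyl phosphate in acetate buffer pH 5.5 with Triton X-100 was added for 5 h at 37°C, then A405 was read. Three runs; EC50 from Emax model fit; outliers removed by Chauvenet's criterion.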

The subject of assay [10] is Trypanosoma brucei brucei. The assay is described as follows: Inhibition of mitochondrion topoisomerase 1A in Trypanosoma brucei brucei MiTat 1.2 strain 427 bloodstream assessed as protection of linerarizd minicircle from exonuclase 3 at 25.5 uM. In outline:
as §1

Assay [11] concerns Trypanosoma brucei brucei. The assay is described as follows: Inhibition of mitochondrion topoisomerase 1A in Trypanosoma brucei brucei MiTat 1.2 strain 427 bloodstream assessed as increase in protein-sensitive linear DNA forms at 60-100 uM. The method, boiled down: as §4
Assay [12] has as its system Trypanosoma brucei brucei. Kind of assay: Antitrypanosomal activity against Trypanosoma brucei brucei MiTat 1.2 strain 427 bloodstream assessed as decrease in topoisomerase 1Amt level at 0-120 uM. It counts as functional, organism-based. The method, boiled down:
as §3

Assay [13] has as its system Trypanosoma brucei brucei. Kind of assay: Inhibition of mitochondrion topoisomerase 1A in Trypanosoma brucei brucei MiTat 1.2 strain 427 bloodstream assessed as protection of linerarizd minicircle from exonuclase 3 at 63 uM. In outline:
as §1

The subject of assay [14] is Trypanosoma brucei brucei. The assay is described as follows: Antitrypanosomal activity against Trypanosoma brucei brucei MiTat 1.2 strain 427 bloodstream assessed as decrease in topoisomerase 2mt level at 0-120 uM. It counts as functional, organism-based. In outline: as §3

The source made the active and inactive calls.

The EC50 is the concentration giving half of the maximal effect. A lower EC50 goes with greater potency. With `O=c1c2cccc3c2c(nn1CN1CCCCC1)-c1ccccc1-3`, the inhibition result in [1], in [8] and in assay [11] was “inactive” in each case. The Ratio in assay [2] came out at 0.77. The outcome in [3] and in assay [14] was Active. Moreover, the Activity result in [4] is “Dose-dependent effect”. The % DNA in cleavable complexes in [5] was found to be 1.7%. The result in [6] and in assay [12] was inactive. For the same compound, the inhibition entry in [7], in assay [10] and in assay [13] was “Active” in each case. Also, the EC50 in assay [9] was found to be 16.9 µM.

For the compound `CN(C)CCc1cc2c(c3c1ccc1ccccc13)OCO2`, the inhibition result in [1], in assay [8] and in assay [11] was “inactive” each time. Moreover, the Ratio in [2] turned out to be 0.86. In addition, the result in assay [3] and in assay [14] was Active. Further, the Activity entry in assay [4] is “Dose-dependent effect”. The % DNA in cleavable complexes in [5] came to 1.9%. Also, the result in assay [6] and in assay [12] was inactive. The inhibition result in assay [7], in assay [10] and in assay [13] was “Active” each time. This compound also gave an EC50 in assay [9] of 6.3 µM.
